Test results: ChEMBL document CHEMBL1800052, “Regioselective Suzuki coupling of dihaloheteroaromatic compounds as a rapid strategy to synthesize potent rigid combretastatin analogues” (J Med Chem, 2011)
Calls of active or inactive are those of the source. The rule behind the calls is not given here.

How the values were obtained:
[1] = test system: SH-SY5Y; test: Cytotoxicity against human SH-SY5Y cells assessed as cell viability at 1 uM after 48 hrs by MTT assay; format: functional; details: read-out: Activity
Method in brief: (§1)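 SH-SY5Y cells in 50% DMEM/50% F-12 with 10% FBS, 2 mM L-glutamine, penicillin and streptomycin, grown 48 h with or without compound. Cells were washed in Locke's solution (pH 7.6), given MTT (250 μg/mL) for 30 min at 37 °C, solubilized in isopropyl alcohol/HCl, and read at 570 nm. Single-point values are % viable cells at 1 μM. IC50s come from fitted full concentration-response curves; mean ± SD of 12 determinations from 3 experiments.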

[2] = target: T1, Tubulin alpha (Homo sapiens) (UniProt P0DPH7+P68366+Q71U36+P68363+Q9BQE3+Q6PEY2+A6NHL2+Q9NY65); test: Inhibition of tubulin alpha polymerization in human HeLa cells assessed as increase in soluble tubulin alpha fraction at 3 times IC50 value after 16 hrs by Western blotting in presence of paclitaxel; format: cell-based
Method in brief: (§2)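 Cells were grown 16 h with or without drug (3 × IC50), trypsinized, and lysed 10 min at RT in hypotonic buffer (20 mM Tris-HCl pH 6.8, 1 mM MgCl2, 2 mM EGTA, 0.5% NP-40, protease inhibitors) containing 4 μg/mL paclitaxel. Protein-normalized lysate (50 μg) was spun at 13 000 rpm for 15 min. Pellet (polymerized) and supernatant (free) fractions were run on 10% SDS-PAGE and blotted with anti-α-tubulin, read by chemiluminescence.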

[3] = target: T1, Tubulin alpha (Homo sapiens); test: Inhibition of tubulin alpha in human SH-SY5Y cells assessed as inhibition of tubulin alpha polymerization at 3 times IC50 value after 24 hrs by immunofluorescence; format: cell-based
Method in brief: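 Cells were fixed in 3.7% paraformaldehyde for 20 min, permeabilized in ice-cold 80% MeOH, and blocked with 0.2% fish gelatine. Staining used anti-α-tubulin (1:1000, 20 min RT), then Alexa 488 anti-mouse with DRAQ5 nuclear stain. Imaging was by confocal microscopy with a 63× oil objective.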

[4] = test system: HeLa; test: Cytotoxicity against human HeLa cells assessed as cell viability after 48 hrs by MTT assay; format: functional, cell-based
[5] = test system: SH-SY5Y; test: Cytotoxicity against human SH-SY5Y cells assessed as cell viability after 48 hrs by MTT assay; format: functional, cell-based; method in brief: as §1
[6] = test system: HeLa; test: Cell cycle arrest in human HeLa cells assessed as accumulation at G2/M phase at 3 times IC50 value after 16 hrs using propidium iodide staining by FACS analysis; format: functional, cell-based
Method in brief: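 Cells were treated 16 h with vehicle or 3 × IC50 compound, washed in PBS, fixed in ice-cold 30:70 PBS/EtOH, and stored at −20 °C. They were then treated with RNase (100 μg/mL) for 30 min at RT and stained with propidium iodide (100 μg/mL) in PBS with 5 mM EDTA for 30 min in the dark. DNA content was read by flow cytometry, representative of three experiments.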

[7] = target: T1, Tubulin alpha (Homo sapiens); test: Inhibition of tubulin alpha polymerization in human HeLa cells assessed as decreased pelletable tubulin alpha fraction at 3 times IC50 value after 16 hrs by Western blotting in presence of paclitaxel; format: cell-based; method in brief: as §2
[8] = Inhibition of tubulin alpha polymerization; details: concentration not given here

SMILES | viability at 1 µM [1] | IC50 [4] | IC50 [5] | other results
COc1cc(-c2cscc2-c2cccc(C#N)c2)cc(OC)c1OC | 97% | – | – | –
COc1ccc(-c2cscc2-c2cc(OC)c(OC)c(OC)c2)cc1O | 29% | 200 nM | 79 nM | inhibition [2]: Active; tubulin polymerization inhibition (qualitative call) [3]: Active; Activity [6]: Active; inhibition [7]: Active
COc1ccc(-c2cscc2-c2cc(OC)c(OC)c(OC)c2)cc1F | 52% | – | – | –
COc1ccc(-c2cscc2-c2cc(OC)c(OC)c(OC)c2)cc1OC | 94% | – | – | –
COc1cccc(-c2cscc2-c2cc(OC)c(OC)c(OC)c2)c1F | 28% | 430 nM | 330 nM | –
COc1cc(-c2cscc2-c2cccc3ccccc23)cc(OC)c1OC | 83% | – | – | –
COc1cc(-c2cscc2-c2ccc(O)cc2)cc(OC)c1OC | 93% | – | – | –
COc1ccc(-c2occc2-c2cc(OC)c(OC)c(OC)c2)cc1O | 20% | 20 nM | 9.4 nM | inhibition [2]: Active; inhibition [8]: 50%; Activity [6]: Active; inhibition [7]: Active
COc1cc(-c2cscc2-c2ccc(C)c(C)c2)cc(OC)c1OC | 84% | – | – | –
COc1cc(-c2cscc2-c2cccnc2)cc(OC)c1OC | 109% | – | – | –
COc1cc(-c2cscc2-c2cccc3ncccc23)cc(OC)c1OC | 100% | – | – | –
COc1cc(-c2cscc2-c2cnc3ccccc3c2)cc(OC)c1OC | 45% | – | – | –
COc1cc(-c2cscc2-c2ccc(Cl)c(C(F)(F)F)c2)cc(OC)c1OC | 91% | – | – | –
COc1cc(-c2cscc2-c2ccc3c(c2)OCO3)cc(OC)c1OC | 65% | – | – | –
COc1ccc(-c2cscc2-c2cc(OC)c(OC)c(OC)c2)cc1 | 31% | 420 nM | 480 nM | –
COc1cc(-c2cscc2-c2ccc(C)c(F)c2)cc(OC)c1OC | 30% | 420 nM | 310 nM | Activity [6]: Active

SMILES | viability at 1 µM [1] | IC50 [4] | IC50 [5] | other results
COc1ccc(-c2cscc2-c2cc(OC)c(OC)c(OC)c2)cn1 | 82% | – | – | –
COc1cc(-c2cscc2-c2ccc3c(c2)OCCO3)cc(OC)c1OC | 27% | 420 nM | 350 nM | Activity [6]: Active
COc1cc(-c2cscc2-c2ccc(OC(F)(F)F)cc2)cc(OC)c1OC | 93% | – | – | –
COc1cc(-c2cscc2-c2cccc([N+](=O)[O-])c2)cc(OC)c1OC | 108% | – | – | –
COc1cc(-c2cscc2-c2cc(OC)c(OC)c(OC)c2)cc(OC)c1OC | 91% | – | – | –
COc1ccc(/C=C\c2cc(OC)c(OC)c(OC)c2)cc1O [COMBRETASTATIN A4] | 23% | 1.7 nM | 2.3 nM | inhibition [2]: Active; tubulin polymerization inhibition (qualitative call) [3]: Active; Activity [6]: Active; inhibition [7]: Active
COc1cc(-c2cscc2-c2ccc(SC)cc2)cc(OC)c1OC | 51% | – | – | –
COc1ccc(-c2occc2-c2cc(OC)c(OC)c(OC)c2)cc1 | 24% | 170 nM | 34 nM | tubulin polymerization inhibition (qualitative call) [3]: Active
COc1ccc(-c2cscc2-c2cc(OC)c(OC)c(OC)c2)c(OC)c1 | 90% | – | – | –
COc1ccc(C2=C(c3cc(OC)c(OC)c(OC)c3)CCC2)cc1O | 33% | 300 nM | 37 nM | inhibition [2]: Active; tubulin polymerization inhibition (qualitative call) [3]: Active; Activity [6]: Active; inhibition [7]: Active
COc1cc(-c2cscc2-c2cccc(OC)c2OC)cc(OC)c1OC | 90% | – | – | –
COc1cc(-c2cscc2-c2cccc(C(F)(F)F)c2)cc(OC)c1OC | 91% | – | – | –
COc1cccc(-c2cscc2-c2cc(OC)c(OC)c(OC)c2)c1 | 49% | – | – | –
COc1ccc(-c2ccoc2-c2cc(OC)c(OC)c(OC)c2)cc1 | 23% | 17 nM | 28 nM | –
COc1ccc(-c2cscc2-c2cc(OC)c(OC)c(OC)c2)cc1C | 80% | – | – | –
COc1ccc(-c2ccoc2-c2cc(OC)c(OC)c(OC)c2)cc1O | 23% | 3.1 nM | 2.4 nM | inhibition [2]: Active; tubulin polymerization inhibition (qualitative call) [3]: Active; Activity [6]: Active; inhibition [7]: Active
